Measured values: ChEMBL document CHEMBL4689842, “EUbOPEN Chemogenomics Library wave 1” (2021)
Several values for one entry are separate records, joined by “and”; a condition that tells them apart may be missing. Equal entries are not always repeated.

Tests used:
Format in all cases: toxicity, cell-based
[1] = system: Fibroblast; assay: Multiplex assay against human fibroblast; conditions: 10 µM, compound concentration 10 uM
Outline: (§1)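 Values for tubulin, mitochondrial-mass and membrane-permeability phenotypes are per cents of cells with healthy nuclei. These cells were identified by CellPathfinder machine-learning gating of live cells that had been stained at seeding with Hoechst33342, BioTracker Green Microtubule Cytoskeleton Dye, MitoTracker Red and Annexin V Alexa Fluor 680 and imaged on a CQ1 microscope at 37°C and 5% CO2 after compound addition. The gating first set Hoechst high-intensity objects apart from normal cells, then split normal cells into healthy, pyknosed or fragmented nuclei, and pyknosed cells into mitotic or apoptotic.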

[2] = system: HEK-293T; assay: Multiplex assay against HEK293T; conditions: human, 10 µM, compound concentration 10 uM; outline: as §1;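 as to Population Tubulin-Different-Phenotype (%): share of the cells with healthy nuclei that show this phenotype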
[3] = system: U2OS; assay: Multiplex assay against U2OS; conditions: human, 10 µM, compound concentration 10 uM; outline: as §1
[4] = system: HEK-293T; assay: Incucyte cell viability with HEK293T; conditions: human, 10 µM, compound concentration 10 uM; also: filed as whole numbers so only -1 and 0 and 1 occur
[5] = system: Fibroblast; assay: Incucyte cell viability with human fibroblast; conditions: 10 µM, compound concentration 10 uM; also: filed as whole numbers so only -1 and 0 and 1 occur
[6] = system: U2OS; assay: Incucyte cell viability with U2OS; conditions: human, 10 µM, compound concentration 10 uM; also: filed as whole numbers so only -1 and 0 and 1 occur
[7] = 0 h, replicate number 1, timepoint 0 hours
[8] = 0 h, replicate number 2, timepoint 0 hours
[9] = 12 h, replicate number 1, timepoint 12 hours
[10] = 18 h, replicate number 1, timepoint 18 hours
[11] = 24 h, replicate number 1, timepoint 24 hours

`Cn1nc(C(=O)NCc2ccc(C(=O)O)cc2)cc1-c1ccc2[nH]ccc2c1` [BI 4395] was tested, and the “Population Apoptotic (%)” value ([1]; 12 h, replicate 1) was 77% and 69%, the “Population Fragmented Nuclei (%)” value ([1]; 12 h, replicate 1) was 29% and 28% and the “Population Healthy Nuclei (%)” value ([1]; 12 h, replicate 1) was 57%. For the same compound, the “Population Hoechst High Intensity Objects (%)” value ([1]; 12 h, replicate 1) was 12% and 19%, the “Population Mitochondria Different-Phenotype (%)” value ([1]; 12 h, replicate 1) was 3% and 2% and the “Population Mitotic Cells (%)” value ([1]; 12 h, replicate 1) was 22% and 30%. The “Population Normal (%)” value ([1]; 12 h, replicate 1) was 87% and 80%, the “Population Pyknosed Nuclei (%)” value ([1]; 12 h, replicate 1) was 13% and 14% and the “Population Tubulin-Different-Phenotype (%)” value ([1]; 12 h, replicate 1) was 9% and 4%. The “Total Cell Count” value ([1]; 12 h, replicate 1) was 190 and 199, the “Population Apoptotic (%)” value ([1]; 12 h, replicate 2) was 42% and 100% and the “Population Fragmented Nuclei (%)” value ([1]; 12 h, replicate 2) was 43% and 54%. For the same compound, the “Population Healthy Nuclei (%)” value ([1]; 12 h, replicate 2) was 38% and 39%, the “Population Hoechst High Intensity Objects (%)” value ([1]; 12 h, replicate 2) was 29% and 49% and the “Population Membrane Permeable-Phenotype (%)” value ([1]; 12 h, replicate 2) was 26% and 9%. For the same compound, the “Population Mitochondria Different-Phenotype (%)” value ([1]; 12 h, replicate 2) was 13% and 0%, the “Population Normal (%)” value ([1]; 12 h, replicate 2) was 70% and 50% and the “Total Cell Count” value ([1]; 12 h, replicate 2) was 55 and 104. For the same compound, the “Population Apoptotic (%)” value ([1]; 24 h, replicate 1) was 71% and 69%, the “Population Fragmented Nuclei (%)” value ([1]; 24 h, replicate 1) was 29% and 27% and the “Population Healthy Nuclei (%)” value ([1]; 24 h, replicate 1) was 58% and 57%. For the same compound, the “Population Hoechst High Intensity Objects (%)” value ([1]; 24 h, replicate 1) was 12% and 17%, the “Population Membrane Permeable-Phenotype (%)” value ([1]; 24 h, replicate 1) was 9% and 5% and the “Population Mitochondria Different-Phenotype (%)” value ([1]; 24 h, replicate 1) was 2% and 0%. For the same compound, the “Population Mitotic Cells (%)” value ([1]; 24 h, replicate 1) was 28% and 30%, the “Population Normal (%)” value ([1]; 24 h, replicate 1) was 87% and 82% and the “Population Pyknosed Nuclei (%)” value ([1]; 24 h, replicate 1) was 14%. The “Population Tubulin-Different-Phenotype (%)” value ([1]; 24 h, replicate 1) was 7% and 4%, the “Total Cell Count” value ([1]; 24 h, replicate 1) was 202 and 211 and the “Population Fragmented Nuclei (%)” value ([1]; 24 h, replicate 2) was 75% and 51%. The “Population Healthy Nuclei (%)” value ([1]; 24 h, replicate 2) was 25% and 37%, the “Population Hoechst High Intensity Objects (%)” value ([1]; 24 h, replicate 2) was 44% and 38% and the “Population Membrane Permeable-Phenotype (%)” value ([1]; 24 h, replicate 2) was 15%. For the same compound, the “Population Mitochondria Different-Phenotype (%)” value ([1]; 24 h, replicate 2) was 15% and 7%, the “Population Mitotic Cells (%)” value ([1]; 24 h, replicate 2) was 0% and the “Population Normal (%)” value ([1]; 24 h, replicate 2) was 55% and 61%. For the same compound, the “Population Pyknosed Nuclei (%)” value ([1]; 24 h, replicate 2) was 0% and 11%, the “Population Tubulin-Different-Phenotype (%)” value ([1]; 24 h, replicate 2) was 15% and 38% and the “Total Cell Count” value ([1]; 24 h, replicate 2) was 94 and 57. For the same compound, the “Population Apoptotic (%)” value ([2]; 12 h, replicate 1) was 20% and 23%, the “Population Fragmented Nuclei (%)” value ([2]; 12 h, replicate 1) was 9% and 10% and the “Population Healthy Nuclei (%)” value ([2]; 12 h, replicate 1) was 78% and 75%. The “Population Hoechst High Intensity Objects (%)” value ([2]; 12 h, replicate 1) was 9% and 8%, the “Population Membrane Permeable-Phenotype (%)” value ([2]; 12 h, replicate 1) was 4% and 2% and the “Population Mitochondria Different-Phenotype (%)” value ([2]; 12 h, replicate 1) was 2% and 7%. For the same compound, the “Population Mitotic Cells (%)” value ([2]; 12 h, replicate 1) was 79% and 76%, the “Population Normal (%)” value ([2]; 12 h, replicate 1) was 90% and 91% and the “Population Pyknosed Nuclei (%)” value ([2]; 12 h, replicate 1) was 12% and 14%. For the same compound, the “Population Tubulin-Different-Phenotype (%)” value ([2]; 12 h, replicate 1) was 2% and 3%, the “Total Cell Count” value ([2]; 12 h, replicate 1) was 895 and 750 and the “Population Apoptotic (%)” value ([2]; 12 h, replicate 2) was 5% and 6%. The “Population Healthy Nuclei (%)” value ([2]; 12 h, replicate 2) was 84%, the “Population Hoechst High Intensity Objects (%)” value ([2]; 12 h, replicate 2) was 1% and the “Population Membrane Permeable-Phenotype (%)” value ([2]; 12 h, replicate 2) was 1%. For the same compound, the “Population Mitochondria Different-Phenotype (%)” value ([2]; 12 h, replicate 2) was 4%, the “Population Mitotic Cells (%)” value ([2]; 12 h, replicate 2) was 94% and 93% and the “Population Normal (%)” value ([2]; 12 h, replicate 2) was 98%. The “Population Pyknosed Nuclei (%)” value ([2]; 12 h, replicate 2) was 5% and 4%, the “Population Tubulin-Different-Phenotype (%)” value ([2]; 12 h, replicate 2) was 4% and the “Total Cell Count” value ([2]; 12 h, replicate 2) was 1558 and 1918. For the same compound, the “Population Apoptotic (%)” value ([2]; 24 h, replicate 1) was 15% and 13%, the “Population Fragmented Nuclei (%)” value ([2]; 24 h, replicate 1) was 11% and 14% and the “Population Healthy Nuclei (%)” value ([2]; 24 h, replicate 1) was 81% and 80%. The “Population Hoechst High Intensity Objects (%)” value ([2]; 24 h, replicate 1) was 6% and 4%, the “Population Membrane Permeable-Phenotype (%)” value ([2]; 24 h, replicate 1) was 9% and 6% and the “Population Mitochondria Different-Phenotype (%)” value ([2]; 24 h, replicate 1) was 2% and 4%. The “Population Mitotic Cells (%)” value ([2]; 24 h, replicate 1) was 84% and 86%, the “Population Normal (%)” value ([2]; 24 h, replicate 1) was 93% and 95% and the “Population Pyknosed Nuclei (%)” value ([2]; 24 h, replicate 1) was 6% and 5%. For the same compound, the “Population Tubulin-Different-Phenotype (%)” value ([2]; 24 h, replicate 1) was 3% and 5%, the “Total Cell Count” value ([2]; 24 h, replicate 1) was 1152 and 1021 and the “Population Fragmented Nuclei (%)” value ([2]; 24 h, replicate 2) was 26% and 29%. The “Population Healthy Nuclei (%)” value ([2]; 24 h, replicate 2) was 71% and 68%, the “Population Hoechst High Intensity Objects (%)” value ([2]; 24 h, replicate 2) was 2% and 3% and the “Population Membrane Permeable-Phenotype (%)” value ([2]; 24 h, replicate 2) was 4%. For the same compound, the “Population Mitochondria Different-Phenotype (%)” value ([2]; 24 h, replicate 2) was 1%, the “Population Mitotic Cells (%)” value ([2]; 24 h, replicate 2) was 98% and 91% and the “Population Normal (%)” value ([2]; 24 h, replicate 2) was 97% and 96%. The “Population Pyknosed Nuclei (%)” value ([2]; 24 h, replicate 2) was 2% and 1%, the “Total Cell Count” value ([2]; 24 h, replicate 2) was 2665 and 3275 and the “Population Apoptotic (%)” value ([3]; 12 h, replicate 1) was 42%. For the same compound, the “Population Fragmented Nuclei (%)” value ([3]; 12 h, replicate 1) was 4%, the “Population Healthy Nuclei (%)” value ([3]; 12 h, replicate 1) was 87% and 92% and the “Population Hoechst High Intensity Objects (%)” value ([3]; 12 h, replicate 1) was 2% and 3%. The “Population Membrane Permeable-Phenotype (%)” value ([3]; 12 h, replicate 1) was 9% and 4%, the “Population Mitochondria Different-Phenotype (%)” value ([3]; 12 h, replicate 1) was 17% and the “Population Mitotic Cells (%)” value ([3]; 12 h, replicate 1) was 57%. For the same compound, the “Population Normal (%)” value ([3]; 12 h, replicate 1) was 97% and 96%, the “Population Pyknosed Nuclei (%)” value ([3]; 12 h, replicate 1) was 8% and the “Population Tubulin-Different-Phenotype (%)” value ([3]; 12 h, replicate 1) was 21% and 16%. For the same compound, the “Total Cell Count” value ([3]; 12 h, replicate 1) was 177 and 225, the “Population Fragmented Nuclei (%)” value ([3]; 12 h, replicate 2) was 9% and 7% and the “Population Healthy Nuclei (%)” value ([3]; 12 h, replicate 2) was 89%. The “Population Hoechst High Intensity Objects (%)” value ([3]; 12 h, replicate 2) was 11%, the “Population Membrane Permeable-Phenotype (%)” value ([3]; 12 h, replicate 2) was 8% and the “Population Mitochondria Different-Phenotype (%)” value ([3]; 12 h, replicate 2) was 35% and 23%. The “Population Mitotic Cells (%)” value ([3]; 12 h, replicate 2) was 50% and 100%, the “Population Normal (%)” value ([3]; 12 h, replicate 2) was 88% and the “Population Pyknosed Nuclei (%)” value ([3]; 12 h, replicate 2) was 2% and 3%. The “Population Tubulin-Different-Phenotype (%)” value ([3]; 12 h, replicate 2) was 30%, the “Total Cell Count” value ([3]; 12 h, replicate 2) was 84 and 159 and the “Population Apoptotic (%)” value ([3]; 24 h, replicate 1) was 18% and 33%. For the same compound, the “Population Fragmented Nuclei (%)” value ([3]; 24 h, replicate 1) was 4% and 1%, the “Population Healthy Nuclei (%)” value ([3]; 24 h, replicate 1) was 95% and the “Population Hoechst High Intensity Objects (%)” value ([3]; 24 h, replicate 1) was 1%. For the same compound, the “Population Membrane Permeable-Phenotype (%)” value ([3]; 24 h, replicate 1) was 6%, the “Population Mitochondria Different-Phenotype (%)” value ([3]; 24 h, replicate 1) was 18% and 24% and the “Population Mitotic Cells (%)” value ([3]; 24 h, replicate 1) was 81% and 66%. The “Population Normal (%)” value ([3]; 24 h, replicate 1) was 98%, the “Population Pyknosed Nuclei (%)” value ([3]; 24 h, replicate 1) was 6% and 2% and the “Population Tubulin-Different-Phenotype (%)” value ([3]; 24 h, replicate 1) was 20%. The “Total Cell Count” value ([3]; 24 h, replicate 1) was 253 and 307, the “Population Apoptotic (%)” value ([3]; 24 h, replicate 2) was 40% and 60% and the “Population Fragmented Nuclei (%)” value ([3]; 24 h, replicate 2) was 7% and 5%. For the same compound, the “Population Healthy Nuclei (%)” value ([3]; 24 h, replicate 2) was 87% and 89%, the “Population Hoechst High Intensity Objects (%)” value ([3]; 24 h, replicate 2) was 7% and 6% and the “Population Membrane Permeable-Phenotype (%)” value ([3]; 24 h, replicate 2) was 9% and 8%. The “Population Mitochondria Different-Phenotype (%)” value ([3]; 24 h, replicate 2) was 15% and 40%, the “Population Mitotic Cells (%)” value ([3]; 24 h, replicate 2) was 60% and 40% and the “Population Normal (%)” value ([3]; 24 h, replicate 2) was 92% and 93%. The “Population Pyknosed Nuclei (%)” value ([3]; 24 h, replicate 2) was 5%, the “Population Tubulin-Different-Phenotype (%)” value ([3]; 24 h, replicate 2) was 34% and 29% and the “Total Cell Count” value ([3]; 24 h, replicate 2) was 199 and 102. The “Growth Rate” value [4, 7] was 0, the “Growth Rate” value [4, 8] was 1 and the “Growth Rate” value [4, 9] was 0. The “Growth Rate” value [4, 10] was 0, the “Growth Rate” value ([4]; 18 h, replicate number 2, timepoint 18 hours) was 1 and the “Growth Rate” value [4, 11] was 0. The “Growth Rate” value [5, 7] was 0, the “Growth Rate” value ([5]; 6 h, replicate number 2, timepoint 6 hours) was 0 and the “Growth Rate” value [5, 9] was 1. The “Growth Rate” value [5, 10] was 1, the “Growth Rate” value [5, 11] was 1 and the “Growth Rate” value [6, 8] was 0. For the same compound, the “Growth Rate” value ([6]; 6 h, replicate number 1, timepoint 6 hours) was 1, the “Growth Rate” value [6, 9] was 1 and the “Growth Rate” value [6, 10] was 1. For the same compound, the “Growth Rate” value [6, 11] was 1.
